Published values of several laboratories.
Compare with care: the assays were run in different laboratories.
Read-out: enzyme activity
Mode: inhibitor
CDK2: Cyclin-dependent kinase 2 (CDK2, Homo sapiens, UniProt P24941)
CDK2 with cyclin A: Cyclin-dependent kinase 2, with cyclin A (CDK2, Homo sapiens, UniProt P24941)

O=C(CSc1nc2nccnc2c(=O)n1CCc1ccccc1)Nc1nccs1
inhibition (Cyclin-dependent kinase 2, with cyclin O (CDK2, Homo sapiens, UniProt P24941); 10 µM): 3%

CSc1nc(C)c(-c2ccnc(Nc3ccc(N4CCOCC4)cc3)c2)[nH]1
inhibition (CDK2; 10 µM): 66.4%

COc1cc(-c2cc(-c3ccc(N4CCNCC4)cc3)cnc2N)cc(OC)c1OC
inhibition (CDK2 with cyclin A; 0.1 µM): 1%

Cn1cncc1C1=CN(c2ncnc3[nH]cnc23)CCS1
inhibition (CDK2; radiometric; 50 nM): 12.6%

CC/C(=N\NC(=O)NCc1cccc(O)c1)c1ccc(O)c(C)c1O
inhibition (Cyclin-dependent kinase 2, with cyclin A2 (CDK2, Homo sapiens, UniProt P24941); 0.1 µM): 0.5%

CN1CC(Oc2cnc(C#N)cc2-c2ccn3nc(NC(=O)C4CC4)cc3c2)C1
inhibition (Cyclin-dependent kinase 2, with cyclin E (CDK2, Homo sapiens, UniProt P24941); 1 µM): -13%

CN(c1ncccc1CNc1nc(Nc2ccc3c(c2)CC(=O)N3)ncc1C(F)(F)F)S(C)(=O)=O
inhibition (CDK2; 1 µM): 94.4%

CCCS(=O)(=O)Nc1ccc(F)c(C(=O)c2c[nH]c3ncc(-c4ccc(Cl)cc4)cc23)c1F
inhibition (CDK2 with cyclin A; 1 µM): < 10%

Nc1nc(Nc2ccc(S(N)(=O)=O)cc2)sc1C(=O)c1ccccc1[N+](=O)[O-]
inhibition (CDK2; 0.1 µM): 95 to 96%

COc1cc2ncnc(Nc3ccc(Oc4ccccc4)c(C)c3C)c2cc1OC
inhibition (CDK2 with cyclin A; 1 µM): 1%

Cn1cnc(Br)c1C1=CN(c2ncnc3[nH]cnc23)CCS1
inhibition (CDK2; radiometric; 50 nM): 20.5%

CN(C)C1CCN(CC#Cc2nn(C3CCCC3)c3nc(NCc4ccccc4)ncc23)C1 (stereo not drawn)
inhibition (CDK2 with cyclin A; FRET; 10 µM): 4%
